Results as given in publication PMC3331960 (Nature chemical biology, 2012).
Several values for one entry are separate records, joined by “and”; a condition that tells them apart may be missing. Identical values can stand only once. Where no end group is shown, it is not given here. The star is where a group is joined. Biotin = O=C1N[C@H]2[C@H](CS[C@H]2CCCCC(=O)*)N1

Columns and labels:
TIR1-IAA7 DII [1] = molecular target: T1, TIR1-IAA7 DII (Arabidopsis thaliana, UniProt Q38825+Q570C0, DEL96-243); assay: Surface plasmon resonance, TIR1 over immobilized IAA7 DII peptide; format: binding; details: for TIR1 association with the DII peptide (SPR): co-injection of TIR1 with auxin, vs no auxin; for dissociation of the TIR1-IAA7 DII complex (SPR): 50 μM ligand concentration
TIR1-IAA7 interaction = molecular target: T2, TIR1-IAA7 interaction (Arabidopsis thaliana, UniProt Q38825+Q570C0); assay: LexA yeast two-hybrid, auxin-induced TIR1-IAA7 interaction; format: cell-based; details: 50 μM auxins in selective media
T2 sequence (Q570C0 1-594): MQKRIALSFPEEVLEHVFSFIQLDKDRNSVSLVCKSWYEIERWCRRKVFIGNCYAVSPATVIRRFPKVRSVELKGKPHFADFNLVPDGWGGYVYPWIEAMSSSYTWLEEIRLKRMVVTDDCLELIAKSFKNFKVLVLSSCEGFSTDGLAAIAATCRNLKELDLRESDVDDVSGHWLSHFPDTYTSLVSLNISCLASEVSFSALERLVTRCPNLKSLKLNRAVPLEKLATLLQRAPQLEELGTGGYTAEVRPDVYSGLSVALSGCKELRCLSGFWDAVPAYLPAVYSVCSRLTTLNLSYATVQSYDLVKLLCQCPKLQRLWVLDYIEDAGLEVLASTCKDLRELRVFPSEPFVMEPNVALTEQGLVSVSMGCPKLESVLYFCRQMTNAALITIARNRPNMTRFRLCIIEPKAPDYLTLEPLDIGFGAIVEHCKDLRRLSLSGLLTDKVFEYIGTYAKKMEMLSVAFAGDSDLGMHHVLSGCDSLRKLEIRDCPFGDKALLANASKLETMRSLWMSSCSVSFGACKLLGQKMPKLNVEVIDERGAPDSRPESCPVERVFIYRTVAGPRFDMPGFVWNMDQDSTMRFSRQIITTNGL
T2 sequence (Q38825 1-243): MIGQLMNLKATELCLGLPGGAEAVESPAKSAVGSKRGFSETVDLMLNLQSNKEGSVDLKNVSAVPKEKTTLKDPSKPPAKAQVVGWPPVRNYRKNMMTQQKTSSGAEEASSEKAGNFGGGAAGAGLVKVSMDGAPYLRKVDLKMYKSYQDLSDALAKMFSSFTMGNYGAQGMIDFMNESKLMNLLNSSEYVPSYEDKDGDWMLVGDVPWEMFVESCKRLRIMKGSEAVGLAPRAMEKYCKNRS

TIR1-IAA7 = molecular target: T3, TIR1-IAA7 (Arabidopsis thaliana, UniProt Q38825+Q570C0); assay: [3H]-IAA radioligand binding; details: for Ki: Ki (Mean ± SEM), TIR1-IAA7, cold competitor vs [3H] IAA
T3 sequence (Q570C0 1-594): T2 sequence (Q570C0 1-594)
T3 sequence (Q39255 1-160 partner): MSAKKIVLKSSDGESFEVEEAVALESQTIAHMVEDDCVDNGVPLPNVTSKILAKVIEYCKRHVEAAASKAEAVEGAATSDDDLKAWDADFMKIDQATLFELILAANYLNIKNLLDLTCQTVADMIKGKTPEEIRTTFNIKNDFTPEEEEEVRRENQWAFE
T3 sequence (Q38825 1-243): T2 sequence (Q38825 1-243)
Summary of the method: (§1)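 ASK1-TIR1 or ASK1-AFB5 (0.44 μg, insect cells) with E. coli GST-IAA7 (1:10 molar), >1 h at 4°C in pH 8.0 Tris binding buffer. KD from [³H]-IAA saturation binding. Ki from competition with cold 1-NAA, 2,4-D or picloram against fixed [³H]-IAA (5–100 nM), fitted to a one-site competition model by nonlinear regression. Filter binding with scintillation read-out; triplicates.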

[2] = system: Arabidopsis wild type plants (Col-0); assay: Root elongation assay of seedlings; format: in vivo, Arabidopsis thaliana; details: 40 or 80 nM 2,4-D, 4 days, Col-0 seedlings
Summary of the method: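 Seedlings grown 5 days on MS medium, then transferred to medium with 2,4-D. Root elongation was measured after 4 more days and expressed as a proportion of growth without auxin. Col-0, tir1-1 and tir1-1 afb2-3 were tested; error bars are STDEV.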

AFB5-IAA7 = AFB5-IAA7 (Arabidopsis thaliana, UniProt Q38825+Q9LTX2); assay: [3H]-IAA radioligand binding
Summary of the method: as §1

AFB5-IAA7 DII = AFB5-IAA7 DII (Arabidopsis thaliana, UniProt Q38825+Q9LTX2, DEL96-243); assay: Surface plasmon resonance, AFB5 over immobilized IAA7 DII peptide; format: binding; details: 50 μM picloram
TIR1-IAA17 = TIR1-IAA17 (Arabidopsis thaliana, UniProt P93830+Q570C0); assay: [3H]-IAA homologous competitive binding, TIR1-IAA17; details: Kd (Mean ± SEM), TIR1-IAA17, homologous competition
Summary of the method: (§2)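 Homologous competition: insect-cell ASK1-TIR1 (0.44 μg) plus E. coli GST-Aux/IAA (1:10 molar), in pH 8.0 Tris binding buffer, >1 h at 4°C. Fixed [³H]-IAA (5, 10, 25 or 100 nM, kept below half the IC50) with rising cold IAA. Filter binding, scintillation counting. Specific binding fitted to a one-site competition model by nonlinear regression. Independent assays run in triplicate.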

TIR1-IAA14 = TIR1-IAA14 (Arabidopsis thaliana, UniProt Q38832+Q570C0); assay: [3H]-IAA homologous competitive binding, TIR1-IAA14; details: TIR1-IAA14, homologous competition
Summary of the method: as §2

TIR1-IAA12 GWPPVR = TIR1-IAA12 GWPPVR (Arabidopsis thaliana, UniProt Q38830+Q570C0, G77R/I76V); assay: [3H]-IAA saturation binding, TIR1-IAA12 GWPPVR
Summary of the method: (§3)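 Saturation binding: insect-cell ASK1-TIR1 (0.44 μg) with GST-tagged full-length, truncated or degron-mutated IAA protein from E. coli (1:10 molar). Incubated >1 h at 4°C in pH 8.0 Tris/NaCl/glycerol/Tween buffer with at least six [³H]-IAA concentrations either side of the KD. Filter-trapped and scintillation counted; nonspecific binding determined with 1000x cold IAA. KD by nonlinear regression; independent assays in triplicate.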

TIR1-IAA31 = TIR1-IAA31 (Arabidopsis thaliana, UniProt Q570C0+Q8H174); assay: [3H]-IAA binding, TIR1-IAA31
Summary of the method: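 ASK1-TIR1 (insect cells, 0.44 μg) and full-length GST-IAA31 (E. coli, 1:10 molar) were incubated with [³H]-IAA >1 h at 4°C in pH 8.0 Tris buffer, then filter-bound and scintillation counted. KD came from nonlinear regression of saturation and/or homologous competition binding data; independent assays run in triplicate.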

TIR1-IAA7 K35Q = TIR1-IAA7 K35Q (Arabidopsis thaliana, UniProt Q38825+Q570C0, K35Q); assay: [3H]-IAA binding at 200 nM, TIR1-IAA7 K35Q; details: 200 nM [3H]-IAA, Lys35Gln mutant compared to TIR1-IAA7
TIR1-IAA7^axr2-1 = TIR1-IAA7^axr2-1 (Arabidopsis thaliana, UniProt Q38825+Q570C0, P87S); assay: [3H]-IAA binding at 200 nM, TIR1-IAA7 axr2-1; details: 200 nM [3H] IAA
Summary of the method: (§4)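 ASK1-TIR1 (tagged, co-expressed in Hi5 insect cells) and GST-Aux/IAA or mutant (E. coli), at 0.44 μg and 1:10 molar ratio as applicable, or synthetic biotinylated degron peptide. Incubated >1 h at 4°C in Tris-HCl pH 8.0/200 mM NaCl/10% glycerol/0.1% Tween 20 with [³H]-IAA (20 Ci/mmol). Trapped on PEI-treated glass-fibre filters, washed thrice, scintillation counted. Nonspecific binding determined with 1000x cold IAA.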

IAA7 DII = IAA7 DII (Arabidopsis thaliana, UniProt Q38825); assay: [3H]-IAA binding at 200 nM, IAA7 DII peptide alone; details: 200 nM [3H] IAA
Summary of the method: as §4

TIR1-IAA7 DII [3] = molecular target: T1, TIR1-IAA7 DII; assay: [3H]-IAA saturation binding, TIR1 with biotinylated IAA7 DII peptide; details: Kd (Mean ± SEM), TIR1-biotinylated peptide DII of IAA7, saturation binding
TIR1-IAA28 = TIR1-IAA28 (Arabidopsis thaliana, UniProt Q570C0+Q9XFM0); assay: [3H]-IAA homologous competitive binding, TIR1-IAA28; details: Kd (Mean ± SEM), TIR1-IAA28, homologous competition
Summary of the method: as §2

TIR1-IAA3 = TIR1-IAA3 (Arabidopsis thaliana, UniProt Q38822+Q570C0); assay: [3H]-IAA saturation binding, TIR1-IAA3; details: Kd (Mean ± SEM)
Summary of the method: as §3

TIR1-IAA7 K35Q R36Q = TIR1-IAA7 K35Q R36Q (Arabidopsis thaliana, UniProt Q38825+Q570C0, K35Q/R36Q); assay: [3H]-IAA binding at 200 nM, TIR1-IAA7 K35Q R36Q; details: 200 nM [3H]-IAA, Lys35Gln Arg36Gln mutant compared to TIR1-IAA7
TIR1-DI-DII = TIR1-DI-DII (Arabidopsis thaliana, UniProt Q38825+Q570C0); assay: [3H]-IAA saturation binding, TIR1-DI-DII
Summary of the method: as §3

TIR1-bdl = TIR1-bdl (Arabidopsis thaliana, UniProt Q570C0); assay: [3H]-IAA binding at 200 nM, TIR1-ASK1 with bdl; details: 200 nM [3H] IAA, TIR1-ASK1 and bdl
Summary of the method: as §4

TIR1 = TIR1 (Arabidopsis thaliana, UniProt Q570C0); assay: [3H]-IAA binding at 200 nM, TIR1 alone; details: 200 nM [3H] IAA
Summary of the method: as §4

TIR1-slr = assay: [3H]-IAA binding at 200 nM, TIR1-ASK1 with slr; design: species or system Arabidopsis thaliana; details: 200 nM [3H] IAA, TIR1-ASK1 and slr
Summary of the method: as §4

IAA7 = IAA7 (Arabidopsis thaliana, UniProt Q38825); assay: [3H]-IAA binding at 200 nM, IAA7 alone; details: 200 nM [3H] IAA
Summary of the method: as §4

TIR1-IAA1 = TIR1-IAA1 (Arabidopsis thaliana, UniProt P49677+Q570C0); assay: [3H]-IAA homologous competitive binding, TIR1-IAA1; details: Kd (Mean ± SEM), TIR1-IAA1, homologous competition
Summary of the method: as §2

TIR1-ASK1 complex = molecular target: T4, TIR1-ASK1 complex (Arabidopsis thaliana, UniProt Q570C0;Q39255); assay: SPR
T4 sequence 1: T2 sequence (Q570C0 1-594)
T4 sequence 2: T3 sequence (Q39255 1-160 partner)

## O=C(O)Cc1cccc2ccccc12 [1-NAA, 1-naphthaleneacetic acid]
TIR1-IAA7 DII [1]
  TIR1 association with the DII peptide (SPR): enhanced association with the peptide
TIR1-IAA7 interaction
  TIR1-IAA7 interaction in yeast (β-galactosidase expression): promoted TIR1-IAA7 interaction, but not to the same extent as IAA

## O=C(O)COc1ccc(Cl)cc1Cl [2,4-D, 2,4-dichlorophenoxyacetic acid]
TIR1-IAA7 DII [1]
  dissociation of the TIR1-IAA7 DII complex (SPR): much more rapid dissociation rate
  TIR1 association with the DII peptide (SPR): enhanced association with the peptide
TIR1-IAA7
  Ki: 248 to 1000 nM
TIR1-IAA7 interaction
  TIR1-IAA7 interaction in yeast (β-galactosidase expression): promoted TIR1-IAA7 interaction, but not to the same extent as IAA
[2]
  root elongation: inhibits root growth elongation

## Nc1c(Cl)c(Cl)nc(C(=O)O)c1Cl [picloram, 4-amino-3,5,6-trichloro-2-pyridinecarboxylic acid]
TIR1-IAA7 DII [1]
  dissociation of the TIR1-IAA7 DII complex (SPR): rapid dissociation
  TIR1 association with the DII peptide (SPR): enhanced association with the peptide
TIR1-IAA7
  Ki: 3900 ± 910 nM
TIR1-IAA7 interaction
  TIR1-IAA7 interaction in yeast (β-galactosidase expression): promoted TIR1-IAA7 interaction, but not to the same extent as IAA
AFB5-IAA7; Ki (Mean ± SEM), AFB5-IAA7, cold competitor vs [3H] IAA
  Ki: 54.9 nM and 54.7 nM
AFB5-IAA7 DII
  assembly of the AFB5-IAA7 complex (SPR): promotes rapid assembly

## O=C(O)Cc1c[nH]c2ccccc12 [IAA, Indole-3-acetic acid]
TIR1-IAA17
  Kd: 33 ± 3 nM
TIR1-IAA14
  Kd: 10.1 nM
TIR1-IAA12 GWPPVR
  Kd: 72.5 ± 21.6 nM
TIR1-IAA31
  Kd: > 1000 nM
TIR1-IAA7 K35Q
  auxin binding diminished: around 50%
TIR1-IAA7^axr2-1
  binding of [3H] IAA: did not bind auxin
TIR1-IAA7 DII [1]
  TIR1 association with the DII peptide (SPR): enhanced association with the peptide
TIR1-IAA7
  Kd: 17.8 ± 7.81 nM
IAA7 DII
  binding of [3H] IAA: lacked appreciable binding
TIR1-IAA7 DII [3]
  Kd: 218 nM
TIR1-IAA28
  Kd: ~75 nM and 75 nM
TIR1-IAA3
  Kd: 17 ± 3.43 nM
TIR1-IAA7 K35Q R36Q
  auxin binding diminished: around 50%
TIR1-DI-DII
  Kd: 13.8 ± 4.63 nM
AFB5-IAA7
  Kd: 51.3 ± 12.6 nM
TIR1-bdl
  specific binding of [3H] IAA: abolish specific auxin binding
TIR1
  binding of [3H] IAA: lacked appreciable binding
TIR1-slr
  specific binding of [3H] IAA: abolish specific auxin binding
IAA7
  binding of [3H] IAA: lacked appreciable binding
TIR1-IAA1
  Kd: 44.3 ± 6.67 nM

## Biotin-AKAQVVGWPPVRNYRKN [Biotinylated DII IAA7 peptide (SPR)]
TIR1-ASK1 complex
  binding result: binds
